Tests used:
HT-29 [1] = test: Inhibition of TNFalpha-induced NF-kappaB activation expressed in human HT-29 cells coexpressing hrGFP at 400 uM after 24 hrs by propidium iodide staining-based flow cytometric analysis relative to control; type: cell-based
Outline: (§1)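 HT-29 cells stably expressing NF-κB-driven hrGFP given compound (DMSO <0.5%) for 2 h at the maximum non-cytotoxic concentration, then TNF-α at 3 ng/mL final for 18–24 h. Cells trypsinised and stained with propidium iodide; 5000 events gated on FSC/SSC. The %GFP-positive among PI-excluding live cells is normalised to TNF-α/DMSO control, ± SD.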

[2] = Cytotoxicity against human HT-29 cells expressing NF-kappaB-hrGFP assessed as highest non-cytotoxic dose for 100% cell survival after 24 hrs by MTT assay; type: cell-based; details: read-out: Activity
Outline: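 HT-29 cells stably carrying pNF-κB-hrGFP, seeded at 0.5 × 10^6/mL in DMEM with 10% FBS, grown 24 h at 37 °C, 5% CO2. Compounds added in DMSO (<0.5% v/v final) at 12.5–400 µM for 24 h. Viability by MTT reduction (2 h), formazan dissolved in DMSO/glycine buffer, read at 560 nm.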

[3] = Cytotoxicity against mouse […] cells after 48 hrs by MTT assay; type: cell-based
Outline: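 J774 macrophages in DMEM (4 mM L-glutamine, 10% heat-inactivated FBS) were seeded at 1 × 10^5 cells/well and grown for 48 h at 37 °C, 5% CO2. They were then exposed to compounds at 25–400 µM for 48 h. MTT (0.1 mg/mL final) was added for 3 h, formazan was dissolved in DMSO/glycine buffer pH 10.5, and absorbance was read at 560 nm to give an IC50.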

HT-29 [4] = test: Pro-inflammatory activity in NFkappaB-GFP transfected human HT-29 cells at 25 to 400 uM after 24 hrs by propidium iodide staining-based flow cytometric analysis; type: ADME, cell-based; details: ht-29, 24 h
Outline: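 Reporter HT-29-NF-κB-hrGFP cells given compound alone, without TNF-α, for 18–24 h at 37 °C after the same 2 h pre-incubation. GFP-positive live (propidium iodide-excluding) cells counted by flow cytometry; IL-8 in supernatant measured by bead-based flow cytometry.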

Glycine max = test: Inhibition of soybean lipoxygenase using arachidonic acid as substrate at 50 uM
Outline: (§2)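 Soybean 15-lipoxygenase kit assay, arachidonic acid substrate, H2O2 as lipoxygenating agent in 0.1 M Tris-HCl pH 7.4. Single-point screen at 50 µM. IC50 found by varying concentration over 10–100 µM. Quercetin at 4 µM as positive control; duplicate means; Student t-test.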

[5] = Inhibition of soybean lipoxygenase using arachidonic acid as substrate; design: species or system Glycine max; outline: as §2
HT-29 [6] = test: Inhibition of NF-kappaB activation expressed in human HT-29 cells assessed as inhibition of TNFalpha-stimulated IL8 release at 400 uM after 24 hrs by flow cytometric analysis relative to control; type: cell-based
Outline: (§3)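 Reporter HT-29-NF-κB-hrGFP cells pretreated 2 h with compound (DMSO <0.5%) at the highest concentration with 100% survival, then stimulated with TNF-α (3 ng/mL final) for 18–24 h at 37 °C. IL-8 in clarified supernatant measured by flow cytometric bead assay (500 events). Expressed as % of TNF-α/DMSO control ± SD; thalidomide as reference.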

HT-29 [7] = test: Inhibition of TNFalpha-induced NF-kappaB activation expressed in human HT-29 cells coexpressing hrGFP at 100 uM after 24 hrs by propidium iodide staining-based flow cytometric analysis relative to control; type: cell-based; outline: as §1
HT-29 [8] = test: Inhibition of NF-kappaB activation expressed in human HT-29 cells assessed as inhibition of TNFalpha-stimulated IL8 release at 100 uM after 24 hrs by flow cytometric analysis relative to control; type: cell-based; outline: as §3
Mus musculus [9] = test: Analgesic activity in albino mouse assessed as inhibition of acetic acid-induced abdominal constriction at 100 umol/kg, po administered 1 hr before acetic acid challenge measured after 60 mins relative to control; type: functional; details: Abdomen
Outline: (§4)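 Albino mice of both sexes (18–23 g) were dosed orally as a suspension in 5% arabic gum in saline, with vehicle controls. After 1 h they received 0.6% acetic acid ip (0.1 mL/10 g). Constrictions were counted for 20 min starting 10 min after injection. Data are % inhibition vs vehicle, mean ± SEM, Student t-test.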

Rattus norvegicus = test: Antiinflammatory activity in albino rat assessed as inhibition of carrageenan-induced paw edema at 100 umol/kg, po administered 1 hr before carrageenan challenge measured after 3 hrs by plethysmometric analysis relative to control; type: functional
Outline: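 Albino rats of both sexes (150–200 g) were dosed orally as a suspension in 1% Tween 80 in saline, with vehicle controls. After 1 h, 0.1 mL 1% carrageenan or saline was injected subplantar. Paw volume was read by glass plethysmometer at 3 h. Edema = carrageenan-paw minus saline-paw volume; % inhibition vs vehicle; Student t-test.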

Mus musculus [10] = test: Analgesic activity in albino mouse assessed as inhibition of acetic acid-induced abdominal constriction at 100 umol/kg, po administered 1 hr before acetic acid challenge measured after 30 mins relative to control; type: functional; details: Abdomen; outline: as §4
[11] = Induction of NO release in 0.1 M Tris-HCl and 0.1 mM DTPA at pH 7.4 measured for 20 mins in presence of cysteine; type: physicochemical; details: buffer, pH 7.4, 20 min
Outline: (§5)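 Electrochemical NO detection with an ISO-NOP sensor. Compounds in DMSO added to 0.1 M Tris-HCl, 0.1 mM DTPA at pH 7.4 or 8.3. Cysteine (300 or 100 µM) added and NO recorded for 20 min at 25 or 37 °C; compound:Cys ratio 1:1 at 25 °C, with 3:1 and 37 °C runs also made.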

[12] = Induction of NO release in 0.1 M Tris-HCl and 0.1 mM DTPA at pH 8.3 measured for 20 mins in presence of cysteine; type: physicochemical; details: buffer, pH 8.3, 20 min; outline: as §5
HT-29 [13] = test: Inhibition of TNF-alpha-induced NFkappaB activation expressed in human HT-29 cells coexpressing hrGFP at 50 uM after 24 hrs by propidium iodide staining-based flow cytometric analysis relative to control; type: cell-based; outline: as §1
HT-29 [14] = test: Inhibition of NF-kappaB activation expressed in human HT-29 cells assessed as inhibition of TNFalpha-stimulated IL8 release at 50 uM after 24 hrs by flow cytometric analysis relative to control; type: cell-based; outline: as §3

SMILES | NF-kappaB activity (GFP-positive cells), % of TNF-alpha control (HT-29 [1]) [%] | MNTC at 24 h [2] [µM] | IC50 [3] [µM] | Activity (HT-29 [4]) | inhibition (Glycine max) [%] | IC50 [5] [µM] | inhibition (HT-29 [6]) [%] | NF-kappaB activity (% of TNF-alpha control) (HT-29 [7]) [%] | inhibition (HT-29 [8]) [%] | inhibition in vivo at 100 µmol/kg (Mus musculus [9]) [%] | inhibition in vivo at 100 µmol/kg (Rattus norvegicus) [%] | inhibition in vivo at 100 µmol/kg (Mus musculus [10]) [%] | Activity [11] [nM/min] | Activity [12] [nM/min] | NF-kappaB activation (% of TNF-alpha control) (HT-29 [13]) [%] | inhibition (HT-29 [14]) [%]
Cc1c(C(=O)N/N=C/c2ccc(C(F)(F)F)cc2)no[n+]1[O-] | 55 | 400 | > 400 | Non-toxic | 55 | 50 | – | – | – | – | – | – | – | – | – | –
Cc1c(/C=N/NC(=O)c2ccc3c(c2)OCO3)no[n+]1[O-] | 102 | 400 | 132 | Non-toxic | – | – | 106 | – | – | – | – | – | – | – | – | –
Cc1c(C(=O)N/N=C/c2ccco2)no[n+]1[O-] | – | 100 | > 400 | Non-toxic | 0 | – | – | 99 | 82 | – | – | – | – | – | – | –
COc1ccc(/C=N/NC(=O)c2no[n+]([O-])c2C)cc1O | 117 | 400 | > 400 | Non-toxic | 58 | – | 59 | – | – | – | – | – | – | – | – | –
O=C(N/N=C/c1c(-c2ccccc2)no[n+]1[O-])c1cnn(-c2ccccc2)c1 | 105 | 400 | 42 | Non-toxic | – | – | – | – | – | – | – | – | – | – | – | –
Cc1c(C(=O)N/N=C/c2ccc(Br)cc2)no[n+]1[O-] | – | 100 | 162 | Non-toxic | 0 | – | – | 126 | 61 | 23 | 0 | – | – | – | – | –
Cc1nc2ccccn2c1C(=O)N/N=C/c1c(-c2ccccc2)no[n+]1[O-] | 32 | 400 | 56 | Non-toxic | 0 | – | 38 | – | – | 14 | 18 | 2 | 0 | 0 | – | –
Cc1c(C(=O)N/N=C/c2ccc3c(c2)OCO3)no[n+]1[O-] | – | 100 | > 400 | Non-toxic | – | – | – | 97 | 98 | – | – | – | – | – | – | –
O=C(N/N=C/c1ccc2no[n+]([O-])c2c1)c1cnn(-c2ccccc2)c1 | – | – | 37 | Non-toxic | – | – | – | – | – | – | – | – | – | – | – | –
COc1ccc(/C=N/NC(=O)c2no[n+]([O-])c2C)cc1OC | 120 | 400 | > 400 | Non-toxic | 0 | – | 68 | – | – | 17 | 4 | – | – | – | – | –
O=C(N/N=C/c1ccc2no[n+]([O-])c2c1)c1ccc2c(c1)OCO2 | 87 | 400 | 141 | Non-toxic | 55 | 50 | 64 | – | – | – | – | – | – | 0 | – | –
Cc1c(C(=O)N/N=C/c2ccc3no[n+]([O-])c3c2)no[n+]1[O-] | 121 | 400 | > 400 | Non-toxic | – | – | 68 | – | – | – | – | – | – | – | – | –
Cc1c(C(=O)N/N=C/c2ccc([N+](=O)[O-])s2)no[n+]1[O-] | – | 100 | 68 | Non-toxic | – | – | – | 111 | – | – | – | – | – | – | – | –
Cc1nc2ccccn2c1C(=O)N/N=C/c1no[n+]([O-])c1C | 120 | 400 | > 400 | Non-toxic | – | – | 77 | – | – | – | – | – | – | – | – | –
Cc1nc2ccccn2c1C(=O)NN | – | 50 | > 400 | Non-toxic | – | – | – | – | – | – | – | – | – | – | 111 | –
Cc1c(C(=O)N/N=C/c2cccs2)no[n+]1[O-] | – | 100 | > 400 | Non-toxic | 10 | > 100 | – | 122 | 75 | 14 | 0 | – | – | – | – | –
NNC(=O)c1ccc2c(c1)OCO2 | – | 50 | > 400 | Non-toxic | – | – | – | – | – | – | – | – | – | – | 118 | –
Cc1c(C(=O)N/N=C/c2c(-c3ccccc3)no[n+]2[O-])no[n+]1[O-] | – | 100 | > 400 | Non-toxic | – | – | – | 122 | 77 | – | – | – | – | – | – | –
Cc1nc2ccccn2c1C(=O)N/N=C/c1ccc2no[n+]([O-])c2c1 | 104 | 400 | > 400 | Non-toxic | – | – | 76 | – | – | – | – | – | – | – | – | –
Cc1c(/C=N/NC(=O)c2cnn(-c3ccccc3)c2)no[n+]1[O-] (mixture of isomers) | – | 100 | 295 | Non-toxic | 0 | – | – | 80 | – | – | – | – | – | – | – | –
Cc1c(C(=O)N/N=C/c2ccc([N+](=O)[O-])o2)no[n+]1[O-] | – | 100 | 96 | Non-toxic | – | – | – | 136 | 48 | 13 | 14 | – | – | – | – | –
O=C(O)c1ccc(/C=N/NC(=O)c2c(-c3ccccc3)no[n+]2[O-])cc1 | – | 50 | > 300 | Non-toxic | 53 | 50 | – | – | – | – | – | – | – | 0 | 115 | 114
Cc1c(/C=N/NC(=O)c2no[n+]([O-])c2C)no[n+]1[O-] | – | 100 | > 400 | Non-toxic | 55 | 50 | – | 127 | 65 | 14 | 10 | – | – | – | – | –
COc1cc(/C=N/NC(=O)c2no[n+]([O-])c2C)ccc1O | – | 100 | > 400 | Non-toxic | 1 | – | – | 149 | 77 | – | – | – | – | 0 | – | –

Reference: ChEMBL document CHEMBL1955718, “Discovery of new orally effective analgesic and anti-inflammatory hybrid furoxanyl N-acylhydrazone derivatives” (Bioorg Med Chem, 2012)
